Measurements from paper PMC12716021 (Chemistry & Biodiversity, 2025).

What was measured:
[1] = Ferric reducing antioxidant power; details: read-out: IC50 FRAP; in vitro; standard gallic acid
NO scavenging activity = details: read-out: IC50 NO; in vitro; standard gallic acid
How it was run: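 Sodium nitroprusside (10 mM, in sodium phosphate buffer pH 7.4) added to test compound ([…]) or distilled water as control, then incubated at 37°C for 2 h. Griess reagent added, and A540 read. NO scavenging % = (1 − A compound/A control) × 100.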

[2] = DPPH radical scavenging activity; details: read-out: IC50 DPPH; in vitro; standard gallic acid

IC50 [1]: 117 µM
IC50 (NO scavenging activity): 78.5 µM
IC50 [2]: 105 µM
SMILES: O=C(O)c1cc(O)c(O)c(O)c1 [Gallic acid]
